How the values were obtained:
[1] = compound: O=C(NP(=O)(NN1CCOCC1)NN1CCOCC1)c1ccccc1; assay: (§1) Inhibition of human AChE by double reciprocal Lineweaver-Burke plot assay
Outline: (§2)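 Kinetics used the same Ellman read-out, with substrate varied: acetylthiocholine for AChE, butyrylthiocholine for BChE. Rates were taken as OD min-1 with and without inhibitor. Km and Vmax were derived from double-reciprocal Lineweaver-Burk plots of 1/V against 1/[S].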

[2] = compound: O=C(NP(=O)(NN1CCCCC1)NN1CCCCC1)c1ccccc1; assay: as §1; outline: as §2
[3] = compound: O=P(O)(NN1CCCCC1)Oc1ccccc1; assay: as §1; outline: as §2
[4] = compound: O=P(NN1CCOCC1)(NN1CCOCC1)Oc1ccccc1; assay: as §1; outline: as §2
[5] = compound: O=C(NP(=O)(NN1CCOCC1)NN1CCOCC1)c1ccccc1; assay: (§3) Inhibition of human BChE by double reciprocal Lineweaver-Burke plot assay; outline: as §2
[6] = compound: O=C(NP(=O)(NN1CCCCC1)NN1CCCCC1)c1ccccc1; assay: as §3; outline: as §2
[7] = compound: O=P(O)(NN1CCCCC1)Oc1ccccc1; assay: as §3; outline: as §2
[8] = compound: O=P(NN1CCOCC1)(NN1CCOCC1)c1ccccc1; assay: as §3; outline: as §2
[9] = compound: O=P(NN1CCOCC1)(NN1CCOCC1)Oc1ccccc1; assay: as §3; outline: as §2

B1: Acetylcholinesterase (Homo sapiens), P22303 (protein)
chain: MRPPQCLLHTPSLASPLLLLLLWLLGGGVGAEGREDAELLVTVRGGRLRGIRLKTPGGPVSAFLGIPFAEPPMGPRRFLPPEPKQPWSGVVDATTFQSVCYQYVDTLYPGFEGTEMWNPNRELSEDCLYLNVWTPYPRPTSPTPVLVWIYGGGFYSGASSLDVYDGRFLVQAERTVLVSMNYRVGAFGFLALPGSREAPGNVGLLDQRLALQWVQENVAAFGGDPTSVTLFGESAGAASVGMHLLSPPSRGLFHRAVLQSGAPNGPWATVGMGEARRRATQLAHLVGCPPGGTGGNDTELVACLRTRPAQVLVNHEWHVLPQESVFRFSFVPVVDGDFLSDTPEALINAGDFHGLQVLVGVVKDEGSYFLVYGAPGFSKDNESLISRAEFLAGVRVGVPQVSDLAAEAVVLHYTDWLHPEDPARLREALSDVVGDHNVVCPVAQLAGRLAAQGARVYAYVFEHRASTLSWPLWMGVPHGYEIEFIFGIPLDPSRNYTAEEKIFAQRLMRYWANFARTGDPNEPRDPKAPQWPPYTAGAQQYVSLDLRPLEVRRGLRAQACAFWNRFLPKLLSATDTLDEAERQWKAEFHRWSSYMVHWKNQFDHYSKQDRCSDL
[1]
  Km: 49 µM
  Vmax: 55.5 mM/min
[2]
  Km: 45 µM
  Vmax: 40 mM/min
[3]
  Km: 51 µM
  Vmax: 11.1 mM/min
[4]
  Km: 47 µM
  Vmax: 37 mM/min

B2: Cholinesterase (Homo sapiens), P06276 (protein)
chain: MHSKVTIICIRFLFWFLLLCMLIGKSHTEDDIIIATKNGKVRGMNLTVFGGTVTAFLGIPYAQPPLGRLRFKKPQSLTKWSDIWNATKYANSCCQNIDQSFPGFHGSEMWNPNTDLSEDCLYLNVWIPAPKPKNATVLIWIYGGGFQTGTSSLHVYDGKFLARVERVIVVSMNYRVGALGFLALPGNPEAPGNMGLFDQQLALQWVQKNIAAFGGNPKSVTLFGESAGAASVSLHLLSPGSHSLFTRAILQSGSFNAPWAVTSLYEARNRTLNLAKLTGCSRENETEIIKCLRNKDPQEILLNEAFVVPYGTPLSVNFGPTVDGDFLTDMPDILLELGQFKKTQILVGVNKDEGTAFLVYGAPGFSKDNNSIITRKEFQEGLKIFFPGVSEFGKESILFHYTDWVDDQRPENYREALGDVVGDYNFICPALEFTKKFSEWGNNAFFYYFEHRSSKLPWPEWMGVMHGYEIEFVFGLPLERRDNYTKAEEILSRSIVKRWANFAKYGNPNETQNNSTSWPVFKSTEQKYLTLNTESTRIMTKLRAQQCRFWTSFFPKVLEMTGNIDEAEWEWKAGFHRWNNYMMDWKNQFNDYTSKKESCVGL
[5]
  Km: 50 µM
  Vmax: 23.5 mM/min
[6]
  Km: 75 µM
  Vmax: 55.6 mM/min
[7]
  Km: 67 µM
  Vmax: 27.8 mM/min
[8]
  Km: 67 µM
  Vmax: 71.4 mM/min
[9]
  Km: 85 µM
  Vmax: 66.4 mM/min

From ChEMBL document CHEMBL1275282, “Synthesis, characterization, oxidative degradation, antibacterial activity and acetylcholinesterase/butyrylcholinesterase inhibitory effects of some new phosphorus(V) hydrazides” (Eur J Med Chem, 2010)
